# The source made the active and inactive calls. The calls are words filed in the database; no cut-off is given here.
# Legend:
# Jurkat [1] = assay: Phototoxicity against human Jurkat cells irradiated with 3.75 J/cm'2 after 72 hrs by MTT assay; type: functional, cell-based; conditions: light or radiation study
# In short: (§1)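 Cells were seeded at 8 × 10³ and preincubated 18 h at 37 °C, 5% CO₂. Jurkat and K-562 grew in RPMI-1640, MCF-7 and NCTC-2544 in DMEM, and LoVo in Ham's F12, all with 10% FBS plus penicillin and streptomycin. Compounds in DMSO were diluted in HBSS, pH 7.2 (range 20–0.31; DMSO ≤1%) and applied 30 min at 37 °C. Wells were then UV-A irradiated (365 nm; 2.5 or 3.75 J/cm²), medium was replaced, and MTT was read after 72 h.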
# Jurkat [2] = assay: Phototoxicity against human Jurkat cells irradiated with 2.5 J/cm'2 after 72 hrs by MTT assay; type: functional, cell-based; conditions: light or radiation study; in short: as §1
# Jurkat [3] = assay: Cell cycle arrest in human Jurkat cells assessed as accumulation in S phase at 1 uM irradiated with 20 J/cm'2 after 24 hrs by flow cytometry; type: functional
# In short: (§2)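 Exponentially growing Jurkat cells (5 × 10⁵) were irradiated with compound present. Drug was removed, and cells were kept 24 h in RPMI-1640, fixed in ice-cold 70% ethanol, and treated overnight with RNAse (10 KU/mL) in PBS. Cells were stained with propidium iodide and run on a flow cytometer, with DNA content reported as the fraction of cells in each cycle phase.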
# Jurkat [4] = assay: Induction of apoptosis in human Jurkat cells assessed as phosphatidylserine esposure after 2 hrs using annexin-V FITC and PI staining by flow cytometry; type: functional, cell-based
# In short: (§3)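 Jurkat cells (100,000) were irradiated (2.5 J/cm²) with compound present and centrifuged 30 min, 1 h or 2 h later. They were stained with Annexin V-FITC/PI for 15 min in the dark, and FITC (FL1) and PI (FL3) were read by flow cytometry, with at least 10,000 events. Cells were classed as intact, early apoptotic, late apoptotic/necrotic or necrotic. Values are the mean of three experiments.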
# Jurkat [5] = assay: Induction of apoptosis in human Jurkat cells assessed as lysosomal dysfunction at 1 uM after 4 hrs post-irradiation with 2.5 J/cm'2 using acridine orange dye by flow cytometry; type: functional
# In short: (§4)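 Jurkat cells were irradiated (2.5 J/cm²) with compound present and collected at 2 and 4 h. They were resuspended in RPMI-1640 containing acridine orange, and the percentage of red-fluorescent cells (intact lysosomes) was scored by flow cytometry. Values are mean ± SD of at least three independent experiments.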
# Jurkat [6] = assay: Induction of apoptosis in human Jurkat cells assessed as induction of loss of membrane potential at 1 uM after 2 hrs post-irradiation with 20 J/cm'2 using JC1 staining by FACS; type: functional
# In short: (§5)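 Irradiated Jurkat cells treated with compound were collected 2 and 4 h after irradiation and resuspended in HBSS containing JC-1. Green (FL1) and orange (FL2) fluorescence were read by flow cytometry, with at least 10,000 events per sample. Values are mean ± SD of at least three independent experiments.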
# Jurkat [7] = assay: Induction of apoptosis in human Jurkat cells assessed as induction of loss of membrane potential at 1 uM after 4 hrs post irradiation with 20 J/cm'2 using JC1 staining by FACS; type: functional; in short: as §5
# Jurkat [8] = assay: Induction of apoptosis in human Jurkat cells assessed as induction of loss of membrane potential at 1 uM after 2 hrs post-irradiation with 20 J/cm'2 by flow cytometry; type: functional; in short: as §5
# Jurkat [9] = assay: Induction of apoptosis in human Jurkat cells assessed as induction of loss of membrane potential at 1 uM after 4 hrs post-irradiation with 20 J/cm'2 by flow cytometry; type: functional; in short: as §5
# Nucleic Acid = assay: Binding affinity to salmon testes DNA assessed as intercalation by linear dichroism experiment; type: nucleic-acid assay; conditions: Salmonidae
# In short: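 Salmon testes DNA was mixed with compound at [Drug]/[DNA] ratios of 0, 0.02 and 0.04 in 10 mM phosphate buffer, pH 7.2. Samples were oriented in a rotating cylindrical flow cuvette (0.14 cm path, 800 rpm), and linear dichroism spectra were recorded over roughly 250–450 nm.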
# Jurkat [10] = assay: Induction of lipid peroxidation in human Jurkat cells irradiated with 2.5 J/cm'2 assessed as increase in malondialdehyde production after 24 hrs by TBARS assay relative to untreated control; type: functional, cell-based
# In short: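 Jurkat cells (500,000) were irradiated (2.5 J/cm²) with compound present and incubated 24 h. Supernatant was kept with BHT, and cells were lysed in 1% SDS, with protein measured by the Peterson method. Malondialdehyde was measured by thiobarbituric acid reaction (fluorescence, 553 nm) against a 1,1,3,3-tetraethoxypropane standard curve. Results are given as nmol TBARS normalized to protein.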
# Jurkat [11] = assay: Induction of apoptosis in human Jurkat cells assessed as lysosomal dysfunction at 1 uM after 2 hrs post-irradiation with 2.5 J/cm'2 using acridine orange dye by flow cytometry; type: functional; in short: as §4
# Jurkat [12] = assay: Induction of apoptosis in human Jurkat cells assessed as increase in mitochondrial ROS production at 1 uM after 6 hrs post-irradiation with 2.5 J/cm'2 by FACS analysis; type: functional
# In short: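 Jurkat cells were irradiated (2.5 J/cm²) with compound present and collected 6 h later. They were resuspended in HBSS with hydroethidine and DCFDA (2.5 and 5, respectively) and held at 37 °C for 15 or 30 min. Flow cytometry used 488 nm excitation, reading 620 nm for HE and 530 nm for DCF, with at least 10,000 events. Values are mean ± SD, three independent experiments.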
# Jurkat [13] = assay: Induction of apoptosis in human Jurkat cells assessed as increase in mitochondrial ROS production at 2.5 uM after 6 hrs post-irradiation with 2.5 J/cm'2 by FACS analysis; type: functional
# In short: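 Jurkat cells were collected 6 h after UV-A irradiation (2.5 J/cm²) with the compound and resuspended in HBSS with hydroethidine 2.5 µM or DCFDA 5 µM. They were incubated at 37 °C for 15 or 30 min. Flow cytometry used 488 nm excitation, with emission at 620 nm (HE) or 530 nm (DCF), acquiring ≥10,000 events. Values are means ± SD of three independent experiments.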
# Jurkat [14] = assay: Cell cycle arrest in human Jurkat cells assessed as accumulation in subG1 phase at 1 uM irradiated with 20 J/cm'2 after 24 hrs by flow cytometry; type: functional; in short: as §2
# [15] = Phototoxicity against human sNCTC-2544 cells irradiated with 3.75 J/cm'2 after 72 hrs by MTT assay; type: functional, cell-based; conditions: NCTC-2544, light or radiation study; in short: as §1
# [16] = Phototoxicity against human sNCTC-2544 cells irradiated with 2.5 J/cm'2 after 72 hrs by MTT assay; type: functional, cell-based; conditions: NCTC-2544, light or radiation study; in short: as §1
# MCF7 [17] = assay: Phototoxicity against human MCF7 cells irradiated with 3.75 J/cm'2 after 72 hrs by MTT assay; type: functional, cell-based; conditions: MCF7, light or radiation study; in short: as §1
# MCF7 [18] = assay: Phototoxicity against human MCF7 cells irradiated with 2.5 J/cm'2 after 72 hrs by MTT assay; type: functional, cell-based; conditions: MCF7, light or radiation study; in short: as §1
# LoVo [19] = assay: Phototoxicity against human LoVo cells irradiated with 3.75 J/cm'2 after 72 hrs by MTT assay; type: functional, cell-based; conditions: light or radiation study; in short: as §1
# LoVo [20] = assay: Phototoxicity against human LoVo cells irradiated with 2.5 J/cm'2 after 72 hrs by MTT assay; type: functional, cell-based; conditions: light or radiation study; in short: as §1
# K562 [21] = assay: Phototoxicity against human K562 cells irradiated with 3.75 J/cm'2 after 72 hrs by MTT assay; type: functional, cell-based; conditions: K562, light or radiation study; in short: as §1
# K562 [22] = assay: Phototoxicity against human K562 cells irradiated with 2.5 J/cm'2 after 72 hrs by MTT assay; type: functional, cell-based; conditions: K562, light or radiation study; in short: as §1
# Jurkat [23] = assay: Cell cycle arrest in human Jurkat cells assessed as accumulation in G1 phase at 1 uM irradiated with 25 J/cm'2 after 24 hrs by flow cytometry
# Jurkat [24] = assay: Cell cycle arrest in human Jurkat cells assessed as accumulation in G2/M phase at 1 uM irradiated with 25 J/cm'2 after 24 hrs by flow cytometry
# Jurkat [25] = assay: Induction of apoptosis in human Jurkat cells assessed as phosphatidylserine esposure after 30 mins using annexin-V FITC and PI staining by flow cytometry; type: functional, cell-based; in short: as §3
structure (smiles),measurement,setting,value
CCOC(=O)c1cc2c(n1Cc1ccccc1)-c1[nH]c(=O)c(S(=O)(=O)c3ccccc3)cc1CC2,IC50,Jurkat [1],600 nM
same,IC50,Jurkat [2],800 nM
same,Activity,Jurkat [3],8.2%
same,Activity,Jurkat [4],Active
same,Activity,Jurkat [5],55.82%
same,Activity,Jurkat [6],75.74%
same,Activity,Jurkat [7],32.82%
same,Activity,Jurkat [8],24.26%
same,Activity,Jurkat [9],67.18%
same,Activity,Nucleic Acid,inactive
same,Activity,Jurkat [10],Dose-dependent effect
same,Activity,Jurkat [11],29.76%
same,Activity,Jurkat [12],24.4%
same,Activity,Jurkat [13],Active
same,Activity,Jurkat [14],68.5%
same,IC50,[15],1000 nM
same,IC50,[16],1100 nM
same,IC50,MCF7 [17],800 nM
same,IC50,MCF7 [18],900 nM
same,IC50,LoVo [19],800 nM
same,IC50,LoVo [20],900 nM
same,IC50,K562 [21],600 nM
same,IC50,K562 [22],900 nM
same,Activity,Jurkat [23],16.1%
same,Activity,Jurkat [24],7.2%
CCOC(=O)c1cc2c(n1C)-c1[nH]c(=O)c(S(=O)(=O)c3ccccc3)cc1CC2,IC50,Jurkat [1],500 nM
same,IC50,Jurkat [2],700 nM
same,Activity,Jurkat [3],6.6%
same,Activity,Jurkat [5],36.97%
same,Activity,Jurkat [6],98.68%
same,Activity,Jurkat [7],94.8%
same,Activity,Jurkat [8],1.3%
same,Activity,Jurkat [9],5.14%
same,Activity,Nucleic Acid,inactive
same,Activity,Jurkat [10],Dose-dependent effect
same,Activity,Jurkat [11],29.72%
same,Activity,Jurkat [12],0.7%
same,Activity,Jurkat [14],63.3%
same,Activity,Jurkat [25],Active
same,IC50,[15],1100 nM
same,IC50,[16],1200 nM
same,IC50,MCF7 [17],1000 nM
same,IC50,MCF7 [18],1200 nM
same,IC50,LoVo [19],1000 nM
same,IC50,LoVo [20],1100 nM
same,IC50,K562 [21],900 nM
same,IC50,K562 [22],1000 nM
same,Activity,Jurkat [23],16.1%
same,Activity,Jurkat [24],14%
CCOC(=O)c1cc2c(n1Cc1ccc(OC)cc1)-c1[nH]c(=O)c(S(=O)(=O)c3ccccc3)cc1CC2,IC50,Jurkat [1],700 nM
same,IC50,Jurkat [2],800 nM
same,Activity,Jurkat [3],6.1%
same,Activity,Jurkat [4],Active
same,Activity,Jurkat [5],63.16%
same,Activity,Jurkat [6],55.57%
same,Activity,Jurkat [7],25.86%
same,Activity,Jurkat [8],44.43%
same,Activity,Jurkat [9],47.07%
same,Activity,Nucleic Acid,inactive
same,Activity,Jurkat [10],Dose-dependent effect
same,Activity,Jurkat [11],58.5%
same,Activity,Jurkat [12],79.08%
same,Activity,Jurkat [13],Active
same,Activity,Jurkat [14],74.7%
same,IC50,[15],1600 nM
same,IC50,[16],1900 nM
same,IC50,MCF7 [17],1300 nM
same,IC50,MCF7 [18],1600 nM
same,IC50,LoVo [19],1000 nM
same,IC50,LoVo [20],1100 nM
same,IC50,K562 [21],900 nM
same,IC50,K562 [22],1000 nM
same,Activity,Jurkat [23],12.6%
same,Activity,Jurkat [24],6.6%

# Source: ChEMBL document CHEMBL1177638, “Synthesis of pyrrolo[3,2-h]quinolinones with good photochemotherapeutic activity and no DNA damage” (Bioorg Med Chem, 2010)
